From ChEMBL document CHEMBL4028873, “The Discovery of a Dual TTK Protein Kinase/CDC2-Like Kinase (CLK2) Inhibitor for the Treatment of Triple Negative Breast Cancer Initiated from a Phenotypic Screen” (J Med Chem, 2017)
Activity calls are given as the source filed them. The calls are words filed in the database; no cut-off is given here.

Legend:
[1] = biological target: T1, Dual specificity tyrosine-phosphorylation-regulated kinase 1A (Homo sapiens, UniProt Q13627); details: 3 uM
CAL-51 [2] = assay: Antiproliferative activity against human CAL51 cells assessed as reduction in cell viability incubated for 12 to 72 hrs followed by compound washout measured after 72 hrs by Cell-Titer Glo assay; assay type: functional, cell-based
Method in brief: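 Cal-51 seeded at 3000 cells/well, dosed next day (0.2% DMSO final), triplicate wells; exposure at 37 °C, 5% CO2 for 6, 12, 24, 48 or 72 h, then three medium washes and culture in fresh medium up to 72 h post treatment; viability read by CellTiter-Glo luminescence.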

MDA-MB-468 = assay: Antiproliferative activity against human MDA-MB-468 cells after 3 days by CellTiter-Glo assay; assay type: functional, cell-based
Method in brief: (§1)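 Cell lines kept in vendor-recommended growth media; 3-day compound exposure, then CellTiter-Glo luminescence read. Percent inhibition per concentration normalized to DMSO control, triplicate wells.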

[3] = biological target: T2, Phosphatidylinositol 5-phosphate 4-kinase type-2 gamma (Homo sapiens) (UniProt Q8TBX8); assay: Binding affinity to PIP4K2C in human HCT116 cell lysate at 3 uM after 1 hr by LC-MS/MS analysis
T2 sequence (whole entry): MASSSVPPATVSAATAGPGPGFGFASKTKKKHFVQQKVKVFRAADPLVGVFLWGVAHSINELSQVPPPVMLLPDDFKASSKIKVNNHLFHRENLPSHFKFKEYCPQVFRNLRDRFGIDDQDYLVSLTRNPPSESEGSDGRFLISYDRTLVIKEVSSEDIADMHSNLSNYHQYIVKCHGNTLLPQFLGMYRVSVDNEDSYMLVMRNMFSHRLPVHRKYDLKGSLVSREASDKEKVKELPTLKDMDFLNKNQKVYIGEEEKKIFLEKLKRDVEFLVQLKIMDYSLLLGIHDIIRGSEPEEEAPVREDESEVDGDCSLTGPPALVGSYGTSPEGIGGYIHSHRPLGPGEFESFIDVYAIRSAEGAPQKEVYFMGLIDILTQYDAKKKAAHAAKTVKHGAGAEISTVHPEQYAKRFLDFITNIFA
Method in brief: (§2)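 ActivX KiNative cellular kinase profiling. HCT-116 cells were grown in RPMI-1640 with 10% FBS and exposed to compound at 3 μM for 1 h, with DMSO-only controls. Cells were then washed with ice-cold PBS, scraped, pelleted and stored at −80 °C. Kinase binding was reported as percent occupancy relative to the untreated controls.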

[4] = biological target: T3, Phosphorylase b kinase gamma catalytic chain, skeletal muscle/heart isoform (Homo sapiens, UniProt Q16816); assay: Inhibition of full length human GST-tagged PHKG1 expressed in baculovirus by Z'-LYTE assay
Target sequence in this assay (Q16816 whole entry, canonical isoform): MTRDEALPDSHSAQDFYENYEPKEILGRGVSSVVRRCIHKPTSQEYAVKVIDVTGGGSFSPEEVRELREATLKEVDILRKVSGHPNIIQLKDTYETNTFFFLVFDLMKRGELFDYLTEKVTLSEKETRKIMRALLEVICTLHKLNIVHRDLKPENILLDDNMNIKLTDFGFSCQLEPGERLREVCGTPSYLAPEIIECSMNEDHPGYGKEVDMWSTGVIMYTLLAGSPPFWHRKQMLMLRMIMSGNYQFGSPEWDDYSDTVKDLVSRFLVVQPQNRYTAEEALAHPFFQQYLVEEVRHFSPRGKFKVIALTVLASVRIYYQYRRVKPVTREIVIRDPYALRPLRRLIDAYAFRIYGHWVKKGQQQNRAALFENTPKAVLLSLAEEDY

[5] = Metabolic stability in rat liver S9 fraction assessed as percent of compound remaining after 60 mins; assay type: ADME, tissue-based; details: read-out: Stability
[6] = Metabolic stability in human liver S9 fraction assessed as percent of compound remaining after 60 mins; assay type: ADME, tissue-based; details: read-out: Stability
[7] = Clearance in SCID mouse at 5 mg/kg, iv; assay type: ADME, organism-based; details: in vivo
[8] = Mean residence time in rat at 2 mg/kg, iv; assay type: ADME, organism-based; details: in vivo
[9] = biological target: T3, Phosphorylase b kinase gamma catalytic chain, skeletal muscle/heart isoform; assay: Binding affinity to PHKG1 in human HCT116 cells at 3 uM after 1 hr by LC-MS/MS analysis relative to control; assay type: cell-based
Method in brief: as §2
Target sequence in this assay (Q16816 whole entry, looked up, canonical isoform): as the sequence (Q16816 whole entry, canonical isoform) above

Mus musculus = assay: Toxicity in SCID mouse xenografted with human CAL51 cells assessed as loss in body weight at 10 mg/kg, iv administered every 3 days for 16 days relative to control; assay type: organism-based; details: in vivo
ZR-75-30 = assay: Antiproliferative activity against human ZR75-30 cells after 3 days by CellTiter-Glo assay; assay type: cell-based; details: zr-75-30, 72 h
Method in brief: as §1

CAL-51 [10] = assay: Antiproliferative activity against human CAL51 cells xenografted in SCID mouse assessed as tumor growth inhibition at 20 mg/kg, iv administered every 3 days for 16 days relative to control; assay type: functional; details: CAL-51, iv, read-out: TGI
Method in brief: (§3)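 Mice bearing tumors of about 125 mm3 randomized (n = 8−10/group) and given compound intravenously at the listed doses and schedules. Tumors measured twice weekly by digital caliper on long and short axes; volume = width² × length/2.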

[11] = biological target: Dual specificity tyrosine-phosphorylation-regulated kinase 1B (Homo sapiens, UniProt Q9Y463); details: 3 uM
[12] = MRT in SCID mouse at 5 mg/kg, iv; assay type: ADME, organism-based; details: in vivo
MDA-MB-361 = assay: Antiproliferative activity against human MDA-MB-361 cells after 3 days by CellTiter-Glo assay; assay type: cell-based; details: mda-mb-361, 72 h
Method in brief: as §1

[13] = biological target: T4, Phosphatidylinositol 5-phosphate 4-kinase type-2 gamma (Homo sapiens, UniProt Q8TBX8); assay: Inhibition of PIP4K2C in human HCT116 cell lysate after 1 hr by LC-MS/MS analysis relative to control
T4 sequence (Q8TBX8 whole entry): T2 sequence (whole entry)

[14] = Volume of distribution at steady state in rat at 2 mg/kg, iv; assay type: ADME, organism-based; details: in vivo, read-out: Vdss
[15] = biological target: T3, Phosphorylase b kinase gamma catalytic chain, skeletal muscle/heart isoform; details: 3 uM
Target sequence in this assay (Q16816 whole entry, looked up, canonical isoform): as the sequence (Q16816 whole entry, canonical isoform) above

CAL-51 [16] = assay: Antiproliferative activity against human CAL51 cells xenografted in SCID mouse assessed as tumor growth inhibition at 10 mg/kg, iv administered every 3 days for 16 days relative to control; assay type: functional; details: CAL-51, iv, read-out: TGI
Method in brief: as §3

[17] = Clearance in rat at 2 mg/kg, iv; assay type: ADME, organism-based; details: in vivo
[18] = biological target: T5, Dual specificity tyrosine-phosphorylation-regulated kinase 3 (Homo sapiens) (UniProt O43781); details: 3 uM
T5 sequence (whole entry): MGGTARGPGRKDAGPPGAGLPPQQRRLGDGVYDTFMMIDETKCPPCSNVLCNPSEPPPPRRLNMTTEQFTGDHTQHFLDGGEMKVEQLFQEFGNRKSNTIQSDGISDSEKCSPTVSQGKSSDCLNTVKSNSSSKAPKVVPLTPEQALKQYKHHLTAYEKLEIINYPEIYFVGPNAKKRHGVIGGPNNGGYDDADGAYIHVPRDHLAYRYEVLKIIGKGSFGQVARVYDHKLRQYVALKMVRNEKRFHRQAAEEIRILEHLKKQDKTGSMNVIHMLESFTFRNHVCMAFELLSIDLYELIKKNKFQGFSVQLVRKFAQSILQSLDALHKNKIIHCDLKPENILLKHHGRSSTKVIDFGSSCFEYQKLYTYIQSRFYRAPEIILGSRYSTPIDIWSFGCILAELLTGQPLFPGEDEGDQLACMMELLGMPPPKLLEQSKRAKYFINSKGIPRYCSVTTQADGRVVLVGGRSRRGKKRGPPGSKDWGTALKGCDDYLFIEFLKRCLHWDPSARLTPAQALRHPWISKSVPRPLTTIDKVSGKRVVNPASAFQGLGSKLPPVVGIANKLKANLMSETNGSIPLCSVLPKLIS

[19] = biological target: T1, Dual specificity tyrosine-phosphorylation-regulated kinase 1A; assay: Inhibition of human full length GST-tagged DYRK1A expressed in baculovirus by Z'-LYTE assay
[20] = biological target: T6, Dual specificity tyrosine-phosphorylation-regulated kinase 3 (Homo sapiens, UniProt O43781); assay: Inhibition of human full length recombinant GST-tagged DYRK3 expressed in baculovirus by Z'-LYTE assay
T6 sequence (O43781 whole entry): T5 sequence (whole entry)

Chain of Dual specificity tyrosine-phosphorylation-regulated kinase 1B (Q9Y463 whole entry, looked up): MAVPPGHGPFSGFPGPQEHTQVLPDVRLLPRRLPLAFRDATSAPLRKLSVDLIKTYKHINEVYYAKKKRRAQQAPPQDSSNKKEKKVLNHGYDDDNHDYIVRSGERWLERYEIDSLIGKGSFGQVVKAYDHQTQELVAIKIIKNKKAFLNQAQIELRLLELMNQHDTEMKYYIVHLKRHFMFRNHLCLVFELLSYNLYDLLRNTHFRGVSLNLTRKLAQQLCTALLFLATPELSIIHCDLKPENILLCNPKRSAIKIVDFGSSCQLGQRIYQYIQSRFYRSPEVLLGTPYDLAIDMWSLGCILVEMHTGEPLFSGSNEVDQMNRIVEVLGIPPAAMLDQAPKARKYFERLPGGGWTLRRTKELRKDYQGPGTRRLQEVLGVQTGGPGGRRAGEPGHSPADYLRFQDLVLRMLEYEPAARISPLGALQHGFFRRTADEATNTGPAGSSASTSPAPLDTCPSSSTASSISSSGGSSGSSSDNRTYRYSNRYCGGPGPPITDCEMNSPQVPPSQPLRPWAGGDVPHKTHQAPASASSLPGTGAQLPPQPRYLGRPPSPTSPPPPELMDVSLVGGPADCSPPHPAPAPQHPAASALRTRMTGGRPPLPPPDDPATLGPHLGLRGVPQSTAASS

Q: Which inhibition [1] does the source give for `CNC(=O)c1ccc(Nc2nc(OC3CCCC3)c3c(-c4ccc5nc(C)oc5c4)c[nH]c3n2)c(OC)c1` here?
A: Its inhibition is > 80%.

Q: And the Activity (CAL-51 [2])?
A: The Activity was “Active”.

Q: What about the Activity (MDA-MB-468) of the same molecule?
A: The Activity was “Active”.

Q: And the Activity [3]?
A: The Activity was > 75%.

Q: What about the IC50 [4] of the same molecule?
A: The IC50 was 136 nM.

Q: What about the remaining at 1 h [5] of the same molecule?
A: The remaining at 1 h was 98%.

Q: What about the remaining at 1 h [6] of the same molecule?
A: The remaining at 1 h was 91%.

Q: And the clearance [7]?
A: The clearance was 8.48 mL/min/kg.

Q: And the MRT [8]?
A: The MRT was 4.1 h.

Q: And the Activity [9]?
A: Its Activity is 26%.

Q: And the Activity (Mus musculus)?
A: Its Activity is 5%.

Q: And the Activity (ZR-75-30)?
A: The Activity was “Non-Toxic”.

Q: And the inhibition in vivo at 20 mg/kg (CAL-51 [10])?
A: The inhibition in vivo at 20 mg/kg was 71%.

Q: What about the inhibition [11] of the same molecule?
A: Its inhibition is > 80%.

Q: What about the MRT [12] of the same molecule?
A: The MRT was 5.2 h.

Q: What about the Activity (MDA-MB-361) of the same molecule?
A: The Activity was “Non-Toxic”.

Q: What about the IC50 [13] of the same molecule?
A: The IC50 was 1300 nM.

Q: And the Vd [14]?
A: Its Vd is 2.3 L/kg.

Q: What about the inhibition [15] of the same molecule?
A: Its inhibition is > 80%.

Q: What about the inhibition in vivo at 10 mg/kg (CAL-51 [16]) of the same molecule?
A: Its inhibition in vivo at 10 mg/kg is 71%.

Q: What about the clearance [17] of the same molecule?
A: The clearance was 9.3 mL/min/kg.

Q: What about the inhibition [18] of the same molecule?
A: Its inhibition is > 80%.

Q: What about the IC50 [19] of the same molecule?
A: Its IC50 is 104 nM.

Q: What about the IC50 [20] of the same molecule?
A: The IC50 was 99 nM.
